Assay [1] relates to Plasmodium falciparum. Kind of assay: Antimalarial activity against chloroquine-sensitive Plasmodium falciparum 3D7 infected in human erythrocytes after 96 hrs by luciferase based delayed death assay. The settings on record: 3D7, 96 h. It is filed as functional, organism-based. In a few lines:
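Delayed-death format of the 3D7 erythrocyte proliferation assay: parasites incubated 96 hours with compound so that activity against progeny is detected, with luciferase as the viability reporter; IC50 taken from this read-out.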

Assay [2] has as its system Schistosoma mansoni. Kind of assay: Antischistosomiasis activity against Schistosoma mansoni at 5 nM to 50 uM by thioredoxin glutathione reductase biochemical assay. It is filed as functional. In a few lines: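 S. mansoni TGR (20 nM) preincubated 10 min at room temperature with 100 μM NADPH and compound (50 μM to 5 nM, eight levels) in 0.1 M potassium phosphate pH 7.4, 10 mM EDTA. Then 3 mM DTNB was added and A412 followed over the first 3 min. Residual activity was expressed relative to DMSO controls, in triplicate, and IC50 derived.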

For assay [3], the system named is Schistosoma mansoni. Kind of assay: Antischistosomiasis activity against Schistosoma mansoni assessed as worm mobility and survival at 50 uM after 24 hrs by stereomicroscopic analysis. In kind it is functional, organism-based. In a few lines: (§1)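 Adult worms perfused with RPMI 1640 from female Swiss-Webster mice 7 weeks after cercarial infection. They were washed and held at 15–20 per well in cRPMI (25 mM HEPES, penicillin/streptomycin, 10% FBS) overnight at 37 °C, 5% CO2. Compound from 10 mM DMSO stock was tested at 50, 10, 5 and 1 μM against DMSO-only wells. Media plus compound were renewed every 48 h; motility and survival scored by stereomicroscope, 10 s per worm.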

The subject of assay [4] is Schistosoma mansoni. Kind of assay: Antischistosomiasis activity against Schistosoma mansoni assessed as worm mobility and survival at 10 uM by stereomicroscopic analysis. It is filed as functional, organism-based. In a few lines: as §1
Assay [5] relates to Ancylostoma ceylanicum. Kind of assay: Nematicidal activity against Ancylostoma ceylanicum assessed as live/dead worms at 100 uM up to 120 hrs by adult worm killing assay. It is filed as functional, organism-based. In a few lines:
(§2)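 Adult A. ceylanicum taken from small intestine of infected Syrian hamsters, cultured in RPMI 1640 with 50% FCS, penicillin/streptomycin, Fungizone. Ten worms per well, 2 wells per treatment, with 100 μM compound; DMSO and 100 μM albendazole controls. Wells scored by light microscopy every 24 h for percent live/dead, death meaning complete loss of motility, across 120 h.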

For assay [6], the system named is Ancylostoma ceylanicum. Put plainly: Nematicidal activity against Ancylostoma ceylanicum assessed as live/dead worms at 100 uM after 72 hrs by adult worm killing assay. It is filed as functional, organism-based. An outline of the steps:
as §2

Assay [7] relates to Plasmodium falciparum. Put plainly: Antimalarial activity against chloroquine-sensitive Plasmodium falciparum 3D7 infected in human erythrocytes after 72 hrs by SYBR Green I staining. The settings on record: 3D7, 72 h.
For assay [8], the system named is Plasmodium falciparum. Put plainly: Ratio of IC50 for chloroquine-sensitive Plasmodium falciparum 3D7 by luciferase based delayed death assay to IC50 for chloroquine-sensitive Plasmodium falciparum 3D7 by SYBR Green I staining. In kind it is functional. An outline of the steps:
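P. falciparum 3D7 in human erythrocytes (0.3% parasitemia, 2.5% hematocrit final), seven fivefold dilutions from 5.7 or 29 μM. Standard format: 72 h at 37 °C, 5% CO2, then saponin/Triton lysis with SYBR Green I overnight in the dark, fluorescence 485/535 nm. Delayed-death format: 96 h, luciferase viability read-out. The line is the ratio of the delayed-death IC50 to the SYBR IC50.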

SMILES strings stand for the structures. Calls of active or inactive are those of the source. No cut-off for these calls is given here.

A word on the IC50: it is the concentration needed to halve the response being measured.

In the case of `CC(C)(C)NCc1cc(Nc2ccnc3cc(Cl)ccc23)cc(-c2no[n+]([O-])c2C#N)c1`, the IC50 in assay [1] came out at 630 nM; in assay [7], 40 nM. For the same compound, the outcome in assay [2], in assay [3], in assay [5] and in assay [6] was Active. Moreover, in assay [4], the result was inactive.

For `N#Cc1c(-c2ccccc2)no[n+]1[O-]` [FUROXAN], the result in assay [2] and in assay [4] was Active.

Consider `CC(C)(C)N(Cc1cc(Nc2ccnc3cc(Cl)ccc23)cc(-c2no[n+]([O-])c2C#N)c1)N=O`, for which the IC50 in assay [1] was > 15000 nM; in assay [7] it was 113 nM.

Turning to `CC(C)(C)NCc1cc(Br)cc(Nc2ccnc3cc(Cl)ccc23)c1`, the IC50 came to 65 nM in assay [1] and 7 nM in assay [7].

`CCN(CC)Cc1cc(Nc2ccnc3cc(Cl)ccc23)ccc1O`: the results for the IC50 in assay [1] and in assay [7] were > 10000 nM and 15 nM, respectively.

Consider `CC(C)(C)N(Cc1cc(Nc2ccnc3cc(Cl)ccc23)cc(-c2no[n+]([O-])c2/C=N/O)c1)N=O`, for which the values for the IC50 in assay [1] and in assay [7] were 1070 nM and 24 nM, respectively. In assay [8], the “Ratio IC50” value worked out at 50.

Consider `C[C@@H]1CC[C@H]2[C@@H](C)C(=O)O[C@@H]3O[C@@]4(C)CC[C@@H]1[C@]32OO4` [ARTEMISININ], for which the IC50 in assay [1] amounted to 12 nM; in assay [7], 11 nM.
